Assay [1] is described as follows: S. cerevisiae growth inhibition in permissive medium (OD615), pilot counter-assay for S. cerevisiae lifespan shortening project, permissive growth control (AID 705;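 active = growth inhibition above 25% in both replicates, a cutoff set 3 SD above the mean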). The note with it: OD615, 24 h, at 10 µM, stronger effect = higher value. A digest of the protocol:
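Material: engineered DeaD yeast; Compound: one dose 10 µM, DMSO 0.25% final; Detection: absorbance (optical density) at 615 nm; Buffer or medium: permissive raffinose/galactose medium; Timing: 24 h exposure, 30 °C.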

The nature of assay [2]: S. cerevisiae growth inhibition in restrictive medium, OD615, pilot screen, restrictive growth control, yeast lifespan reduction project (AID 706;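 active = growth inhibition above a set limit, 3 SD over mean compound inhibition, in both replicates, cut at about 43% in these data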;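 note: modified DeaD lifespan yeast strain shifted to restrictive glucose medium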). To be noted: OD615, 48 h, at 10 µM, stronger effect = higher value. A digest of the protocol:
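Buffer or medium: restrictive glucose medium (CSMM-D); test system: modified S. cerevisiae; doses: single dose of 10 µM compound final, 0.25% DMSO; schedule: 48 h compound exposure at 30 °C; detection: absorbance (optical density) measured at 615 nm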

Assay [3] in a line: viability of HCT116 without oncogenic beta-catenin – human colon tumor cells, pilot screen (AID 823;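 active = cell viability at or below a set limit in both duplicate runs, the limit being the all-compound median minus 4 SD, cut at about 23% in these data, passing the limit was not always enough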;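 note: 0% = wells killed by 20 µM Hyamine and 100% = untreated DMSO cell wells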). To be noted: HCT116 beta-catenin knockout viability, CellTiter-Glo, 60 h; at 10 µM; stronger effect = lower value. In general terms: ATP-based viability assays read luminescence as a measure of living cells.
Assay [4] is described as follows: viability of PTEN-null HCT116 cells – cell-based, HCT116 clonal line, CellTiter-Glo, pilot screen (AID 824;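 active = viability at or below 27.92% in each of two runs, the all-compound median minus 4 SD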;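 note: 0% = 20 µM Hyamine control and 100% = vehicle cell control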). The note with it: HCT116 PTEN-deleted viability, 60 h, at 10 µM, stronger effect = lower value.
Assay [5] can be described thus: RAM pathway blockade in budding yeast – dse1pr::URA3 reporter, 5-FOA selection, pilot screen (AID 869).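 Note: 0% = DMSO wells with no growth and 100% = 10 µM 1-NA-PP1 with full growth; RAM network block rescues cells from 5-FOA so hits raise OD615 growth.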 The note with it: S. cerevisiae dse1pr::URA3 5-FOA growth, OD615, 2 d; at 10 µM; stronger effect = higher value; strain carries analog-sensitive mutant Cbk1 kinase.
The nature of assay [6]: RAM signaling pathway blockade in yeast – S. cerevisiae, Pdr1DBD-CYC8 efflux-inhibited sensitized strain, primary screen (AID 1298;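 active = RAM network inhibition above 8.4% in each of two replicates, 3 SD over the compound average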;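 note: 0% = DMSO untreated cells without growth and 100% = 10 µM 1-NA-PP1 full growth; higher means more yeast growth rescued from 5-FOA killing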). The note with it: S. cerevisiae cbk1-as DSE1-URA3 strain, 5-FOA growth OD615, 2 d; at 50 µM; stronger effect = higher value.
Assay [7] is described as follows: doxorubicin toxicity protection in MRP-1 cells – H69AR cells, CellTiter-Glo, duplicate, MRP-1 activator project, pilot screen (AID 807;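 active = viability increase at or above a cutoff of the median across tested compounds plus 3 SD, cut at about 8.5% in these data, passing the limit was not always enough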;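 note: compound pretreatment 18-22 h then 72 h combined with doxorubicin; 0% = doxorubicin alone and 100% = vehicle without doxorubicin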). To be noted: H69AR viability with doxorubicin, CellTiter-Glo luminescence; at 10 µM; stronger effect = higher value.

The structures appear in SMILES notation. Values without a mark were called inactive. Records with an inconclusive call do not appear. Calls of active or inactive are those of the source.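 Rule for the calls, unless noted: active = inhibition over a set limit, the all-compound mean plus 3 SD, in both replicate runs; inconclusive = over that limit in just one replicate run; inactive = at or under that limit in both runs.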

This is an account of results in PubChem BioAssay.

As a reminder, the viability is a read-out of living cells in per cent, often relative to untreated cells. What is called inhibition is the relative decrease from the control value, in per cent.

As to `CCc1ccc(C2CC(c3ccccc3C)n3nc(N)nc3N2)cc1` (stereo not drawn), the growth inhibition in assay [1] is 7.95%; in assay [2] it was -3.1%. The values for the viability in assay [3] and in assay [4] were 87.5% and 79.6%, respectively. Moreover, in assay [5], the inhibition was 0.19%. Further, the RAM network inhibition in assay [6] is 6.27%.
As to `CCOC(=O)c1c(N)sc2c(OC)c(Br)ccc12`, the growth inhibition in assay [1] was 21.3%. For the same molecule, in assay [7], the viability increase is 0.76%. The viability in assay [3] is 99.8%; in assay [4], 102%. The inhibition in assay [5] was -2.46%. Moreover, the RAM network inhibition in assay [6] is 5.62%.
As for `CCCCc1ccc(-c2nc(-c3ccncc3)no2)cc1`, the growth inhibition in assay [1] is -16.1%; in assay [2], -3.25%. In addition, the viability is 65.8% in assay [3] and 75.9% in assay [4]. The inhibition in assay [5] is 3.17%. Moreover, the RAM network inhibition in assay [6] was 3.23%.
Take `Cc1ccc(/C=c2/sc3nnc(-c4ccccc4Cl)n3c2=O)o1`: the growth inhibition in assay [1] is -7.07%. For the same molecule, the viability increase in assay [7] was -5%. The viability was 90.9% in assay [3] and 93% in assay [4]. In addition, the inhibition in assay [5] was 0.785%. Besides, the RAM network inhibition in assay [6] was 3.46%.
Turning to `COc1ccc(-n2c(Cc3cc(=O)[nH]c(=O)[nH]3)nnc2SCC(=O)N2CCC(C)CC2)cc1`, the growth inhibition in assay [1] was -11.5%; in assay [2], 4.4%. Also, the viability was 98.2% in assay [3] and 96.9% in assay [4]. Further, the inhibition in assay [5] is 2.92%. In assay [6], the RAM network inhibition is 0.47%.
As for `Cc1noc(/C=C/N(C)C)c1S(=O)(=O)N1CCCC(C(=O)NCc2ccco2)C1` (stereo not drawn), the values for the growth inhibition in assay [1] and in assay [2] were 4.93% and -2.94%, respectively. Besides, the viability in assay [3] is 97.6%; in assay [4] it was 92.1%. For the same molecule, in assay [5], the inhibition was 0.86%. The RAM network inhibition in assay [6] is 4.7%.
As for `Cc1cccc(N2CCN(C(=O)c3cc4c(=O)n(C)c5ccccc5c4n3C)CC2)c1C`, the growth inhibition in assay [1] is -7.02%; in assay [2], -6.91%. The viability in assay [3] was 61.1%; in assay [4], 65.5%. The inhibition in assay [5] is 3.12%. Moreover, the RAM network inhibition in assay [6] was 1.49%.
As to `CCN(CC)C1CC(=O)N(c2cccc(C)c2)C1=O` (stereo not drawn), the growth inhibition in assay [1] is 20%. For the same molecule, the viability increase in assay [7] was -1.11%. For the same molecule, the viability is 105% in assay [3] and 101% in assay [4]. In addition, the inhibition in assay [5] is 2.06%. In addition, the RAM network inhibition in assay [6] is -0.69%.
Take `O=C1C=C(O)CC(c2ccc(Cl)cc2)C1` (stereo not drawn): the growth inhibition was -2.77% in assay [1] and 0.79% in assay [2]. Also, the viability in assay [4] is 103%. Besides, in assay [5], the inhibition was -0.37%. Besides, the RAM network inhibition in assay [6] is 8.23%.
Regarding `COc1cc(Cl)c(C)cc1NC(=O)CSc1nnc(-c2cccnc2)n1Cc1ccco1`, the growth inhibition in assay [1] was 4.79%. For the same molecule, the viability increase in assay [7] was -3.48%. In addition, the viability is 84.8% in assay [3] and 79.8% in assay [4]. Moreover, in assay [5], the inhibition is 0.775%. The RAM network inhibition in assay [6] was 7.75%.
Regarding `Cc1cccc(-n2ncc3c(N4CC(C)CC(C)C4)ncnc32)c1` (stereo not drawn), the growth inhibition was -1.33% in assay [1] and -3.92% in assay [2]. The viability in assay [3] was 59.9%; in assay [4] it was 78.1%. The inhibition in assay [5] is 1.74%. Further, the RAM network inhibition in assay [6] is 6.19%.
`CCOc1ccccc1N1CSC2=C(C#N)C(c3c(OC)ccc4ccccc34)CC(=O)N2C1` (stereo not drawn): in assay [1], the growth inhibition is 4.14%. The viability increase in assay [7] is -6.32%. In addition, the results for the viability in assay [3] and in assay [4] were 67.3% and 65.5%, respectively. In addition, the inhibition in assay [5] is 3.73%. Besides, the RAM network inhibition in assay [6] was 3.99%.
For `CCOC(=O)/C=C1\SCC(=O)N1CCOc1cccc(Br)c1`, the values for the growth inhibition in assay [1] and in assay [2] were -18.6% and -29.1%, respectively. Also, the viability in assay [3] is 85.5%; in assay [4], 80.4%. For the same molecule, the inhibition in assay [5] was 2.75%. For the same molecule, in assay [6], the RAM network inhibition was 3.37%.
In the case of `Oc1c(CN2CCc3ccccc3C2)cc(Cl)c2cccnc12`, the growth inhibition in assay [1] was 5.68%. Also, the viability increase in assay [7] is -9.01%. The viability in assay [3] is 1.27% (active); in assay [4], 0.66% (active). Moreover, the inhibition in assay [5] is -1.5%. Moreover, the RAM network inhibition in assay [6] was -2.41%.
On to `CN(C)S(=O)(=O)c1ccc(S(=O)(=O)N2CCN(CCC#N)CC2)cc1`, for which the figures for the growth inhibition in assay [1] and in assay [2] were -0.96% and 2.05%, respectively. Moreover, the viability in assay [3] was 102%; in assay [4], 101%. Moreover, in assay [5], the inhibition was 0.005%. The RAM network inhibition in assay [6] was -1.81%.
As for `Cc1noc(/C=C/N(C)C)c1S(=O)(=O)N1CCCC(C(=O)Nc2ccc3c(c2)OCO3)C1` (stereo not drawn), the growth inhibition is -1.3% in assay [1] and -0.88% in assay [2]. The viability in assay [3] was 89.1%; in assay [4] it was 89.7%. Moreover, the inhibition in assay [5] was 2.2%. Also, the RAM network inhibition in assay [6] is 7.17%.
Turning to `CN(c1ccccc1)S(=O)(=O)c1ccc(C(=O)Nc2nccs2)cc1`, the growth inhibition in assay [1] was -17.4%; in assay [2], -19.6%. Moreover, the viability in assay [3] was 84.8%; in assay [4], 83.3%. The inhibition in assay [5] is 3.73%. For the same molecule, the RAM network inhibition in assay [6] was 4.85%.
`Cn1c(CNc2ccccc2O)nc2ccccc21`: the growth inhibition in assay [1] was -5.35%. Further, the viability increase in assay [7] is -6.1%. The viability in assay [3] was 68.8%; in assay [4], 64%. Further, the inhibition in assay [5] was 0.42%. For the same molecule, the RAM network inhibition in assay [6] is -1.31%.
For `O=C(CCc1ccccc1)Nc1nnc(-c2ccc3c(c2)CCCC3)o1`, the growth inhibition in assay [1] was -1.89%; in assay [2] it was 11.3%. Besides, the figures for the viability in assay [3] and in assay [4] were 53.6% and 72.1%, respectively. Further, the inhibition in assay [5] is 0.09%. In addition, the RAM network inhibition in assay [6] was 5.06%.
